The term IC50 denotes the midpoint of a concentration-inhibition curve. A higher IC50 goes with lower potency.

Active and inactive are the calls of the source. The rule behind the calls is not given here.

Consider ten compounds from ChEMBL document CHEMBL1151790, “Novel angular furoquinolinones bearing flexible chain as antitumor agent: design, synthesis, cytotoxic evaluation, and DNA-binding studies” (Bioorg Med Chem, 2008).

Assay [1] concerns K562. In words: Cytotoxicity against human K562 cells by MTT assay. It is filed as functional, cell-based. The essentials: (§1)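 Cells run without irradiation; cytotoxicity read by microculture tetrazolium–formazan (MTT) method, reported as IC50.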
Background: Formazan colour is commonly taken as a measure of viable cells.

Assay [2] in a line: Cytotoxicity against human QGY cells by MTT assay. It is filed as functional, cell-based. The gist of the method:
as §1

In assay [3] the test system is HeLa. In words: Cytotoxicity against human HeLa cells by MTT assay. It is filed as functional, cell-based. The gist of the method:
as §1

Assay [4] deals with P388. In words: Cytotoxicity against mouse P388 cells by MTT assay. Format: functional, cell-based. The essentials: as §1
Assay [5] concerns A549. In words: Cytotoxicity against human A549 cells by SRB assay. It is filed as functional, cell-based. The gist of the method: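 Cells run without irradiation; cytotoxicity read by sulforhodamine B dye staining, reported as IC50.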
For orientation: The SRB assay estimates cell density from bound dye.

For assay [6], the system named is DNA. In words: Binding affinity to calf thymus DNA by fluorescence quenching technique. It is filed as nucleic-acid assay. Conditions: Bos taurus. The gist of the method: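 Calf-thymus DNA held at 50 µM with compound at […] in Tris–HCl (30 mM, pH 7.5); matching compound-only samples served as controls. Solutions […] 1 day at 25 °C in the dark, then fluorescence wavelength and intensity area measured.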

The test system of assay [7] is Escherichia coli. In words: Induction of DNA photocleavage activity in Escherichia coli pBR322 DNA assessed as form 3 linear in presence of irradiation by gel electrophoresis. The essentials:
(§2)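 pBR322 DNA (25 ng/µL) with compound at several concentrations in Tris–HCl (20 mM, pH 7.5), irradiated 2 h. Analysed on 1% agarose gel with ethidium bromide; supercoiled form I, nicked form II, linear form III; triplicate runs.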

Assay [8] relates to Escherichia coli. In words: Induction of DNA cleavage activity in Escherichia coli pBR322 DNA by gel electrophoresis. The essentials:
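Plasmid pBR322 DNA (25 ng/µL) incubated with compound at several concentrations in Tris–HCl (20 mM, pH 7.5), 25 °C, 12 h, no irradiation. Products resolved on 1% agarose with ethidium bromide staining; supercoiled (I), nicked (II), linear (III) forms scored; triplicate.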

Assay [9] deals with DNA. In words: Binding affinity to calf thymus DNA by circular dichroism spectra. It is filed as nucleic-acid assay. Particulars: Bos taurus. The essentials:
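CD spectra recorded on 10 µM compound with 100 µM calf-thymus DNA in Tris–HCl buffer (pH 7.0), 1-cm quartz cell, 200–600 nm; buffer-alone spectrum subtracted. DNA checked protein-free by A260/A280 1.8–1.9 and quantified from 260 nm absorbance.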
In general terms: Circular dichroism is widely used to follow secondary structure.

Assay [10] concerns Escherichia coli. In words: Induction of DNA photocleavage activity in Escherichia coli pBR322 DNA assessed as form 2 […] in presence of irradiation by gel electrophoresis. The gist of the method: as §2

Consider `CCn1c(=O)cc(C)c2ccc3oc(C)c(C)c3c21`, for which the IC50 in [1], in [2], in assay [3], in assay [4] and in assay [5] was over 100 µM each time. In assay [6], this compound displayed a Kb of 2.79 ×10⁵ /M.

With `Cc1oc2ccc3c(C)cc(=O)n(CC[N+](C)(C)C)c3c2c1C`, the IC50 in [3] was 49.5 µM. The Kb in assay [6] is 3.18 ×10⁵ /M.

For the compound `Cc1oc2ccc3c(C)cc(=O)n(CCN(C)C)c3c2c1C`, the outcome in assay [7], in assay [9] and in [10] was Active. Also, the IC50 in [1] was 55.7 µM; in assay [2], 72.7 µM; in [3] it was 39.1 µM; in assay [4], 51.5 µM; in [5] it was 30.4 µM. The outcome in [8] was inactive. In [6], this compound showed a Kb of 2.66 ×10⁵ /M.

As for `Cc1oc2ccc3c(C)cc(=O)n(CC(=O)NCCN(C)C)c3c2c1C`, the outcome in [7] and in assay [10] was Active. In addition, the IC50 in assay [3] turned out to be 20.7 µM; in assay [4] it was 14.5 µM; in assay [5], 20.4 µM. Also, in assay [8], the outcome was inactive. In assay [6], this compound yielded a Kb of 1.58 ×10⁵ /M.

On to `Cc1oc2ccc3c(C)cc(=O)n(CCCN(C)C)c3c2c1C`, for which the 50% inhibitory concentration (IC50) worked out at 71.1 µM in assay [1]; 74.9 µM in assay [2]; 35 µM in assay [3]; 45.3 µM in assay [4]; 29.6 µM in assay [5]. Also, the result in assay [8] was inactive. Besides, the Kb in assay [6] came out at 2.53 ×10⁵ /M.

Consider `Cc1oc2ccc3c(C)cc(=O)n(CC#N)c3c2c1C`, for which the half-maximal inhibitory concentration (IC50) in assay [1], in assay [2], in assay [3], in [4] and in assay [5] was over 100 µM throughout. This compound also registered a Kb in assay [6] of 2.06 ×10⁵ /M.

For the compound `CCOC(=O)Cn1c(=O)cc(C)c2ccc3oc(C)c(C)c3c21`, the 50% inhibitory concentration (IC50) in [1], in [2], in assay [3], in [4] and in [5] was over 100 µM throughout. Moreover, in assay [6], the Kb came to 2.54 ×10⁵ /M.

As for `Cc1oc2ccc3c(C)cc(=O)[nH]c3c2c1C`, the result in assay [7] and in assay [10] was Active. For the same compound, the IC50 was over 100 µM in assay [1]; 98.9 µM in assay [2]; 89.2 µM in [3]; over 100 µM in [4]; 99.3 µM in assay [5]. Further, in assay [8], the outcome was inactive. The compound also yielded a Kb in assay [6] of 2.57 ×10⁵ /M.

For `Cc1oc2ccc3c(C)cc(=O)n(Cc4ccccc4)c3c2c1C`, the 50% inhibitory concentration (IC50) in assay [1], in assay [2], in [3], in [4] and in assay [5] was over 100 µM throughout. In addition, in [6], the Kb is 3.15 ×10⁵ /M.

Consider `Cc1oc2ccc3c(C)cc(=O)n(CC(=O)O)c3c2c1C`, for which the half-maximal inhibitory concentration (IC50) in [3] was over 100 µM. In [6], this compound came in with a Kb of 2.69 ×10⁵ /M.
